# IMP-1 inh = inhibitors of Pseudomonas aeruginosa IMP-1 metallo-beta-lactamase; 290,000 tested, 0.45% active; inhibition, % at 5.6 µM; purified IMP-1, nitrocefin hydrolysis, epi-absorbance fluorescence;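 active means inhibition above the mean plus 3 SD of all compounds in the same screening run, cut at about 4.5% in these data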;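 further: 0% = IMP-1 with DMSO and 100% = DMSO wells lacking enzyme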
#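 Assay system: purified recombinant IMP-1 beta-lactamase. Input: IMP-1 0.2 nM before substrate addition. Buffer or medium: Zinc- and detergent-supplemented HEPES buffer, pH 7.1. Schedule: 25 °C, 15 min preincubation, 25 min reaction. Signal: Epi-absorbance fluorescence, 480 nm excitation, 530 nm emission. Evaluation: percent inhibition from optical density relative to buffer-blank wells.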
# MLLE-PAM2 inh = inhibitors of microRNA-mediated deadenylation, human PABP1 MLLE binding | P11940 | GST-MLLE / FITC-PAM2 fluorescence polarization | inhibition, % at 20 µM | 360,000 tested, 0.36% active | AID 588489; in the data active means inhibition above about 35%, passing the limit was not always enough;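 further: plate controls were DMSO wells with GST-MLLE for no effect and wells lacking GST-MLLE protein for full effect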
# eIF4H inh = inhibitors of RNA binding by human eIF4H | Q15056 | eIF4H fluorescence polarization binding assay | inhibition, % at 35 µM | 290,000 tested, 0.94% active;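 further: calls also rest on retests at 20 µM and on dose response follow-up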
# VIM-2 inhibitor = blocks Pseudomonas aeruginosa VIM-2 metallo-beta-lactamase | purified VIM-2, nitrocefin hydrolysis, epi-absorbance fluorescence | inhibition, % at 5.6 µM | 290,000 tested, 0.89% active | AID 1527;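 active means inhibition above the mean of all tested compounds plus 3 SD, cutoff set per screening run, cut at about 7.5% in these data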;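 further: red hydrolysis product quenches plate fluorescence so inhibitors raise well fluorescence; 0% = enzyme with DMSO and 100% = DMSO without enzyme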
# PABP FP inh = blocks human PABP binding to poly(A) RNA; 290,000 tested, 1% active; P11940; fluorescence polarization; calls only at 35 µM;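 further: calls also rest on retests at 20 µM and on dose response follow-up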
# Active calls of the source: *; i = inactive; ? = inconclusive; / = no result shown; + = active, no number; ! = not active in a repeat. A selection: hits, their analogues and other compounds. The true share with any hit is near 2.2%. Unless noted, how the calls were made is not given here.
SMILES,IMP-1 inh,MLLE-PAM2 inh,eIF4H inh,VIM-2 inhibitor,PABP FP inh
O=C(Nc1ccccc1)Nc1n[nH]c2nnc(-c3ccccc3)c(-c3ccccc3)c12,21*,-6,10,0,i
O=c1[nH]cc(N=Cc2cc(Cl)cc(Cl)c2O)c(=O)[nH]1,12*,29,7,0,i
CCOC(=O)c1cnc2c(C)c(Cl)ccc2c1N1CCN(CC)CC1,-3,6,-1,5,i
O=C(NN1C(=O)/C(=C/C=C/c2ccco2)SC1=S)c1ccncc1,-4,0,84*,-3,+
CCCCNC(=O)C1(C)CCCCN1C(=O)c1cncc(Br)c1 (stereo unspecified),/,-1,/,/,/
COCCCN1CN(Cc2ccccc2)CNC1=S,-2,-78,0.6*,0,i
Cc1cccc(C)c1NC(=O)c1cc(-c2ccccn2)nc2ccccc12,-2,-7,+,-1,i
Cc1c(CC(=O)O)c(=O)oc2c(C)c(OCc3ccc(F)cc3Cl)ccc12,20*,0,51,-2,i
O=C(CSc1nnc(-c2ccccc2)c(-c2ccccc2)n1)NCc1ccco1,-2,10,3,-2,i
CCc1nnc(NC(=O)CSc2nnc(C(C)NC(=O)c3ccccc3)n2C)s1 (stereo unspecified),-1,-16,-4,1,i
CC(/C=N/n1c(-c2cc(C)[nH]n2)n[nH]c1=S)=C\c1ccccc1,-5,-30,+,0,+
COc1ccc(-c2cc(C(=O)N3CCCCCC3)c3ccccc3n2)c(OC)c1,-1,19,84*,-3,+
O=C(/C(C=Nc1cc2c(oc1=O)CCCC2=O)=C(\O)c1ccccc1)c1ccccc1,-1,-34,-3,0,i
COc1cc2oc3ccc(C#Cc4ccccn4)cc3c(=O)c2cc1OC,/,-34,/,/,/
CCOC(=O)C1CCN(c2cc3c(cc2NC(=O)c2ccccc2F)n(C)c(=O)n3C)CC1,18*,-8,-9,1,i
COc1ccc(NC(=O)Cc2nnc(SCC(=O)NC3CCCCC3C)n2C)cc1 (stereo unspecified),-2,2,-5,-2,i
CCN(CC(=O)NCc1ccc(Cl)cc1)CC(=O)Nc1ccc(C(N)=O)cc1,-4,1,0.4*,-4,i
O=C(NC12CC3CC(CC(C3)C1)C2)OCCNC1CCCCC1,4.5*,24,-4,0,i
CCCCCCCn1c(=N)n(CC(O)c2ccco2)c2ccccc21 (stereo unspecified),-4,-78,-7,-1,i
CNc1ncnc2c1ncn2[C@H]1CN(Cc2ccc(OC)cc2)C[C@@H](CO)O1,/,11,/,/,/
CC(C)[C@H](NC(=O)OCc1ccccc1)C(=O)OCC(=O)N1C(C)CCCC1C (stereo partly specified),/,4,/,/,/
CC1CCCCC1NCC#CCOc1ccc(Cl)cc1 (stereo unspecified),0,20,2,-2,i
CC(=O)Nc1ccc2c(COC(=O)CC3Sc4ccccc4NC3=O)cc(=O)oc2c1 (stereo unspecified),-1,-70,?,1,+
C/C(=N\Nc1ccc([N+](=O)[O-])cc1)c1cc2ccccc2o1,-2,-136,57*,-2,i
CCC(Sc1nc(C)cc(C)n1)C(=O)Nc1ccc(S(N)(=O)=O)cc1 (stereo unspecified),-3,-1,15,-3,i
SMILES,IMP-1 inh,MLLE-PAM2 inh,eIF4H inh,VIM-2 inhibitor,PABP FP inh
CCCCn1c(CCn2nc(C)c(Br)c2C)n[nH]c1=S,1,-1,2,8.1*,i
CCOc1ccc(C(O)(c2ccccc2)C(CN2CCCC2)c2ccccc2)cc1 (stereo unspecified),-3,-8,1,-4,i
Cc1ccc(NC(=O)c2sc3nc4c(c(-c5ccco5)c3c2N)CCC4)cc1,-2,-9,82*,1,+
OC[C@H]1O[C@@H](c2nc(-c3ccc4[nH]ccc4c3)no2)[C@H](O)[C@@H](O)[C@H]1O,/,1,/,/,/
CC1(C)CC(NC(=O)c2ccc(Cl)c(S(=O)(=O)N(Cc3ccccc3)c3ccccc3)c2)CC(C)(C)N1,/,10,/,/,/
O=C1/C(=C/c2ccco2)SC(=S)N1c1cccnc1,2,-1,92*,0,+
O=[N+]([O-])c1ccc(OCc2n[nH]c(=S)n2-c2ccccc2)cc1,-4,-17,-6,-3,i
O=C(Nc1ccc2oc(-c3ccc(Cl)c(Cl)c3)nc2c1)c1ncn[nH]1,-4,0,?,-5,+
Cc1ccc(-c2cc(C(=O)N/N=C/c3ccco3)n[nH]2)s1,-5,1,94*,-4,+
Cc1cc(C(=O)NC2Cc3ccccc3C2)c(C)o1,-1,2,96*,-1,+
O=[N+]([O-])c1ccc(-c2nc(=S)c3c(o2)CCCC3)cc1,0,45*,-6,-3,i
N#Cc1c(C(F)(F)F)cc(-c2cccc(Cl)c2)[nH]c1=O,0,8,-10,8.7*,i
O=C1NCCN1CCNc1nc(NCC2CC2)nc2cc(-c3ccccc3)sc12,/,7,/,/,/
CN(C(=O)Nc1cccc(C(F)(F)F)c1)C1CCCCC1,-1,3,3,0,i
O=C1CCC(C(=O)N2CCCC(C(=O)c3ccc4c5c(cccc35)CC4)C2)=NN1 (stereo unspecified),-3,-16,2,-2,i
Cc1ccc(-n2nc3c(c2NC(=O)c2c(-c4ccccc4Cl)noc2C)CSC3)cc1,-5,/,4,-4,i
Cc1cc(=O)n2[nH]c(-c3ccc(F)cc3)cc2n1,-6,-3,2,-3,i
CCc1nc(OCCN(CC)CC)c2oc3ccccc3c2n1,-4,-9,1,5,i
CC(/C=C1\SC(=S)N(CC(=O)O)C1=O)=C\c1ccccc1,0,11,1,1,i
Cc1ccccc1-c1cccc([C@@H]2C[C@H]3[C@H](CON3C)CN2C(=O)CCc2ccccc2)c1,/,-13,/,/,/
O=C1OC(CN(Cc2ccccc2)Cc2ccccc2)CN1N=Cc1ccc([N+](=O)[O-])o1 (stereo unspecified),/,-25,/,/,/
O=C(O)CCC(=O)Nc1sc2c(c1C(=O)Nc1cccc3ccccc13)CCCCC2,-2,-78,58*,-4,+
Cc1nc(NC(=S)NC(=O)c2ccccc2)sc1C(=O)N(C)C,-3,42*,-10,-5,i
CCOc1ccccc1CNc1ccc(O)cc1,-2,4,51,0,+
O=C1CC(C(=O)Nc2cccc(F)c2)n2ncnc2N1 (stereo unspecified),1,-4,3,-2,i
COc1ccc(C(C)=O)cc1CC(=O)NCCCn1ccnc1,4.8*,-12,-5,-2,i
COC(=O)c1c(NC(=O)c2ccco2)sc(C(=O)N(C)C)c1C,1,20,-10,12*,i
